Columns and labels:
[1] = molecular target: Beta-lactamase (Pseudomonas aeruginosa (strain ATCC 15692 / PAO1 / 1C / PRS 101 / LMG12228)) (UniProt P24735); assay: Inhibition of Pseudomonas aeruginosa CL5701 beta lactamase AmpC assessed as concentration required to reduce imipenem MIC
[2] = molecular target: Beta-lactamase (Pseudomonas aeruginosa (strain ATCC 15692 / PAO1 / 1C / PRS 101 / LMG12228), UniProt P24735); assay: Inhibition of Pseudomonas aeruginosa beta lactamase AmpC by spectrophotometry
Chain of Beta-lactamase (P24735 whole entry): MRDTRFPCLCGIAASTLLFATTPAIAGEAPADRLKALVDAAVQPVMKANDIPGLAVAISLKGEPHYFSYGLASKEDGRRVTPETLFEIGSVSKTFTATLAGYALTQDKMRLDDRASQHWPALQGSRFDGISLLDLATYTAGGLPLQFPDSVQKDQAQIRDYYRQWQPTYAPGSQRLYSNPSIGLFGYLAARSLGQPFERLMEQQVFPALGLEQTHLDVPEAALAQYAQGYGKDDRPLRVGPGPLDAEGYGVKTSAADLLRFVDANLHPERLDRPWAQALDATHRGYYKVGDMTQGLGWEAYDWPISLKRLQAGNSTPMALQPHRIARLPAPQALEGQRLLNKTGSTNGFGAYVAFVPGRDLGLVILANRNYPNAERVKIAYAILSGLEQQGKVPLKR
How it was run: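 Nitrocefin hydrolysis by P. aeruginosa AmpC, enzyme and substrate in 100 mM KH2PO4 pH 7 with 0.005% BSA. Inhibitor serially diluted from DMSO and preincubated with AmpC 40 min at room temperature. Substrate then added for a further 40 min, quenched with 2.5 N acetic acid, absorbance read at 492 nm. IC50 taken from semi-log plots of inhibition versus concentration.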

[3] = test system: Pseudomonas aeruginosa; assay: Antimicrobial activity against Pseudomonas aeruginosa CL5701 infected in mouse spleen assessed as reduction in colony forming unit at 4.7 mg/kg qid for 1 hr administered after 1.25 hrs of infusion; assay type: functional
How it was run: (§1)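 In vivo P. aeruginosa CL5701 infection: imipenem/cilastatin 2.5 mpk given with the BLI at 2.35 or 4.7 mpk, by 1.25 h infusion QID for 1 day. Bacterial CFU counted in the spleen and expressed as log reduction relative to imipenem/cilastatin alone.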

[4] = test system: Pseudomonas aeruginosa; assay: Antimicrobial activity against Pseudomonas aeruginosa CL5701 infected in mouse spleen assessed as reduction in colony forming unit at 2.5 mg/kg qid for 1 hr administered after 1.25 hrs of infusion; assay type: functional; how it was run: as §1
[5] = test system: Pseudomonas aeruginosa; assay: Antimicrobial activity against Pseudomonas aeruginosa CL5701 infected in mouse spleen assessed as reduction in colony forming unit at 2.35 mg/kg qid for 1 hr administered after 1.25 hrs of infusion; assay type: functional; how it was run: as §1

Chain of Beta-lactamase (Pseudomonas aeruginosa (strain ATCC 15692 / PAO1 / 1C / PRS 101 / LMG12228)) (P24735 27-397 limits assumed): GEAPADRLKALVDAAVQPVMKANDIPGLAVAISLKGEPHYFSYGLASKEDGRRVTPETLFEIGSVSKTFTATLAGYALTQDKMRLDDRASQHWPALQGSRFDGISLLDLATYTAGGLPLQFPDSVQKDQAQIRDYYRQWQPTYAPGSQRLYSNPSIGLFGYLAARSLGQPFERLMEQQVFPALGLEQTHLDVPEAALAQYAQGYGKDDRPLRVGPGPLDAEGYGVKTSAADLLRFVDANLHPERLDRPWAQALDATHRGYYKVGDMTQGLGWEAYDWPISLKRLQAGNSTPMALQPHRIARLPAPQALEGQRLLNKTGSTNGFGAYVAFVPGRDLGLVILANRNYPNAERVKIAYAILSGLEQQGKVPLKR

Structure (SMILES) | Activity [1] [µM] | IC50 [2] [µM] | other results
O=C(NC1CCCCNCCC1)N1CC[C@@H]2[C@H]1C(=O)N2S(=O)(=O)O (stereo in doubt; 14) [listing 1 of 2 here] | > 100 |  | 
O=C1NCCCC[C@@H]1NC(=O)N1CC[C@@H]2[C@H]1C(=O)N2S(=O)(=O)O | > 100 | 0.8 | 
O=C(NC1CCCNCCC1)N1CC[C@@H]2[C@H]1C(=O)N2S(=O)(=O)O | 25 | 3.4 | 
O=C(N[C@H]1CNCCOC1)N1CC[C@@H]2[C@H]1C(=O)N2S(=O)(=O)O | 50 |  | 
O=C(N[C@@H]1CNCCOC1)N1CC[C@@H]2[C@H]1C(=O)N2S(=O)(=O)O | 25 |  | 
O=C(NC1CCNCC1)N1CC[C@@H]2[C@H]1C(=O)N2S(=O)(=O)O | 21 |  | log10cfu [3]: 4.7
O=C(NC1CCCCNCC1)N1CC[C@@H]2[C@H]1C(=O)N2S(=O)(=O)O (single isomer, unassigned) | 12.5 |  | 
O=C(NC1CCCCCC1)N1CC[C@@H]2[C@H]1C(=O)N2S(=O)(=O)O | > 100 |  | 
O=C(NC1CNCCNC1)N1CC[C@@H]2[C@H]1C(=O)N2S(=O)(=O)O | 100 | 17 | 
O=C(N[C@H]1CCCNCC1)N1CC[C@@H]2[C@H]1C(=O)N2S(=O)(=O)O | 9.4 | 1 | log10cfu [4]: 4.6; log10cfu [5]: 4.6
O=C(NC1CCCCNCC1)N1CC[C@@H]2[C@H]1C(=O)N2S(=O)(=O)O (stereo in doubt; 12) | > 100 |  | 
O=C(N[C@H]1CCCCNC1)N1CC[C@@H]2[C@H]1C(=O)N2S(=O)(=O)O | 50 | 1.9 | 
O=C(NC1CCCCNCCC1)N1CC[C@@H]2[C@H]1C(=O)N2S(=O)(=O)O (stereo in doubt; 13) [listing 1 of 2 here] | > 100 |  | 
O=C(NC1CCCCNCCC1)N1CC[C@@H]2[C@H]1C(=O)N2S(=O)(=O)O (stereo in doubt; 13) [listing 2 of 2 here] |  | 4 | 
O=C(NC1CCCCNCCC1)N1CC[C@@H]2[C@H]1C(=O)N2S(=O)(=O)O (stereo in doubt; 14) [listing 2 of 2 here] |  | 5 | 
O=C(N[C@@H]1CCCNCC1)N1CC[C@@H]2[C@H]1C(=O)N2S(=O)(=O)O | 25 |  | 

Reference: ChEMBL document CHEMBL1159072, “Side chain SAR of bicyclic beta-lactamase inhibitors (BLIs). 1. Discovery of a class C BLI for combination with imipinem” (Bioorg Med Chem Lett, 2010)
